dFosB act – activators of delta FosB homodimer, primary screen, biochemical, fluorescence polarization, TAMRA-CDK5 oligo, single point; Protein FosB (Mus musculus), P13346; purified delta FosB; percent of positive-control signal above neutral wells; activation, % at 25 µM; 0.99% of 340,000 active; AID 493131, 2011;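 active = mean activation above about 17%, with every replicate also reaching it, limit read from the data, passing the limit was not always enough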
Target sequence (P13346 whole entry, looked up): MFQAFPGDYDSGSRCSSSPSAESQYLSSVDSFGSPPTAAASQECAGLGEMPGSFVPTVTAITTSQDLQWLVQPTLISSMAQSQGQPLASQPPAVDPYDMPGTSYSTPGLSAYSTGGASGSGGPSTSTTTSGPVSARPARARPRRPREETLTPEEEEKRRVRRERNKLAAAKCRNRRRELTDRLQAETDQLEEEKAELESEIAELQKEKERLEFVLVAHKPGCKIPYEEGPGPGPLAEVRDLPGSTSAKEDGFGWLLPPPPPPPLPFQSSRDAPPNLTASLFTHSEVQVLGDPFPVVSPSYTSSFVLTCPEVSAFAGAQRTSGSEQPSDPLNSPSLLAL
CDK5 p35 inh – inhibitors of human CDK5/p35 kinase, primary screen, biochemical, single concentration; Cyclin-dependent kinase 5 (Homo sapiens) + Cyclin-dependent kinase 5 activator 1 (Homo …; Recombinant CDK5/p35, ADP-Glo luminescence, 60 min; inhibition, % at 10 µM; 0.01% of 330,000 active; AID 488839, 2010;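 active = highest replicate inhibition of at least 50% and at least 75% of replicates reaching 50%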
CAL PDZ FP-1 – untagged CAL PDZ binding inhibitors, primary screen, biochemical, fluorescence polarization, HTS | Golgi-associated PDZ and coiled-coil motif-containing protein (Homo sapiens), Q9HD26 | purified CAL PDZ, TMR-peptide fluorescence polarization, 1 h | inhibition, % at 24.9 µM | 0.92% of 300,000 active | AID 602252, 2012;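 active = mean inhibition of at least 30% with at least half of replicates also reaching 30%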
DYRK1A inh – rat Dyrk1A kinase inhibitors, primary screen, biochemical, single point, plate reader. Dual specificity tyrosine-phosphorylation-regulated kinase 1A (Rattus norvegicus), Q63470. ADP-Glo luminescence, NFATc1 peptide. inhibition, % at 12.5 µM. 0.43% of 310,000 active; in the data active = inhibition above about 50%
CAL PDZ FP-2 – CAL PDZ peptide-binding inhibitors, primary screen, biochemical, fluorescence polarization, Cer-tagged CAL PDZ, HTS; Golgi-associated PDZ and coiled-coil motif-containing protein (Homo sapiens), Q9HD26; purified CAL PDZ, TMR-peptide fluorescence polarization, 1 h; inhibition, % at 20 µM; 0.02% of 330,000 active; AID 504414, 2011;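 active = highest replicate inhibition of at least 40%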
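Control set: unlabelled peptide and DMSO controls / Material: purified CerCALP PDZ construct / Timing: 1 h incubation at room temperature before polarization reading / Doses: 20 µM, one dose / Detection: fluorescence polarization (mP)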
Rtt109 HAT inh – inhibitors of C. albicans Rtt109/Vps75 HAT, primary screen, biochemical, ThioGlo CoA-SH fluorescence, plate reader | 0.16% of 330,000 active | inhibition, % at 34.9 µM | purified Rtt109/Vps75, 4 h | Histone acetyltransferase RTT109 (Candida albicans (strain SC5314 / ATCC MYA-2876)), …;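 active = inhibition of at least 50% in every replicate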
Dyrk1A artifact – ADP-Glo luciferase interference without Dyrk1A, dose response, artefact control for Dyrk1A inhibitor project, biochemical, luminescence, cherry-pick, set 02; AC50, µM (series often up to 12 µM); 1,300 tested, under 10 active; shares compounds with DYRK1A inh; ADP-Glo luciferase artifact assay, no Dyrk1A;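 active = fitted half-maximal dose AC50 no more than ten times the top valid tested dose, with luminescence dropping as dose rises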
Numbers stand for hits; i = inactive; ? = inconclusive; nt = no result given. Rows were chosen to be rich in hits. Some 2.2% of all compounds tested hit in one or more screens of this group.

SMILES	dFosB act	CDK5 p35 inh	CAL PDZ FP-1	DYRK1A inh	CAL PDZ FP-2	Rtt109 HAT inh	Dyrk1A artifact
CCCCCCCCCCCCCCCC[N+](C)(C)CCN(Cc1ccc(OC)cc1)c1ncccn1	i	i	i	63	i	88	i
CN=C1S/C(=C\c2ccc(O)c(Br)c2)C(=O)N1C	i	i	i	91	i	i	i
COc1cc(S(=O)(=O)Nc2ccc(C)cc2)ccc1N=Cc1c(C)[nH]n(-c2ccc(C)cc2)c1=O	i	i	i	i	i	i	nt
CCc1ncc(CN2CCCC(C(=O)Nc3cccc(-c4ccc(F)cc4)c3)C2)cn1 (stereo not given)	i	i	i	i	i	i	nt
COc1ccc(-n2c(C)cc(/C=N/Nc3nnc(C)n3N)c2C)cc1	i	i	i	i	i	i	nt
O=c1oc(-c2ccc(O)c(O)c2)cc2cc(O)cc(O)c12	i	i	i	73	i	i	i
O=C(CN1C2CCCC1CC(NC(=O)c1ccccc1)C2)Nc1nccs1 (stereo not given)	i	i	i	i	i	i	nt
C#CCn1cc(Cl)cc(C(=O)Nc2ccccc2)c1=O	i	i	i	i	i	i	nt
C=CC(C)(C)c1c(O)c(CC=C(C)C)c(O)c2c(=O)c3ccc(O)c(O)c3oc12	i	i	i	99	i	i	i
O=C(Nc1ccc(Cl)cc1)c1nc[nH]c1C(=O)NCCN(CCNC(=O)c1[nH]cnc1C(=O)Nc1ccc(Cl)cc1)CCNC(=O)c1[nH]cnc1C(=O)Nc1ccc(Cl)cc1	?	i	i	i	i	i	nt
Cc1cccc(Nc2nc(N)c([N+](=O)[O-])c(N3CCC(C)CC3)n2)c1	i	i	i	50	i	i	i
O=C(NCc1ccncc1)Nc1ccccc1F	i	i	i	i	i	nt	nt
Cc1ccccc1OCCC(=O)NCCc1ccc(S(N)(=O)=O)cc1	i	i	i	i	i	i	nt
COc1ccc(-c2csc(N=C(N)N)n2)cc1	i	i	i	82	i	i	i
COc1ccc(-c2[nH]ncc2-c2ccc3c(c2)OCCO3)c(O)c1	i	i	i	60	i	i	i
C[C@@H]1O[C@@H](Oc2c(-c3ccc(O)c(O)c3)oc3cc(O)cc(O)c3c2=O)[C@H](O)[C@H](O)[C@H]1O	i	i	i	i	i	i	nt
O=C1NC(=O)/C(=C/c2ccc(O)cc2)S1	i	i	i	90	i	i	i
Cc1nc2c(c3c1[nH]c1ccccc13)C(=O)CC(C)(C)C2	i	i	i	85	i	i	i
Cc1cc(Cl)ccc1NC(=S)N1CCN(C(=O)C2CCCO2)CC1 (stereo not given)	i	i	i	i	i	i	nt
CCc1ccc2nc(NC(=O)C3CSC4(C)CCC(=O)N34)sc2c1 (stereo not given)	i	i	nt	61	i	i	i
Cc1cccc(N(CC(=O)NCc2ccc3c(c2)OCO3)C(=O)CCC(=O)Nc2ccccn2)c1	i	i	nt	i	i	i	nt
CC(=O)CC(=O)NC1CCc2ccccc21 (stereo not given)	i	i	i	nt	i	i	nt
O=C(COc1ncnc2ccccc12)N1CCOCC1	i	i	i	i	i	i	nt
CCN(CC)CCCNc1ccc2ncn3c4ccc(O)cc4c(=O)c1c23	38	i	i	87	i	i	i
CN(C)CCNc1ccc2nnn3c4ccc(O)cc4c(=O)c1c23	i	i	i	nt	i	i	nt
SMILES	dFosB act	CDK5 p35 inh	CAL PDZ FP-1	DYRK1A inh	CAL PDZ FP-2	Rtt109 HAT inh	Dyrk1A artifact
CN(C(=O)COC(=O)c1ccc(S(=O)(=O)N2CCOCC2)cc1)C1CCCCC1	i	i	i	i	i	i	nt
COc1cccc(Nc2ncnc3sc(C)cc23)c1	i	i	i	77	i	i	i
COc1cc(/C=C2\CCC/C(=C\c3ccc(O)c(OC)c3)C2=O)ccc1O	i	i	i	i	nt	i	nt
Oc1ccc(/C=N/n2c(-c3ccccc3)n[nH]c2=S)cc1	i	i	nt	55	i	i	i
COc1ccccc1N(C)S(=O)(=O)c1ccc(C(=O)OCC(=O)N(C(C)C)C(C)C)cc1	i	i	i	nt	i	i	nt
Oc1ccc(NC(=S)N=Nc2c(O)[nH]c3ccc(Br)cc23)cc1	i	i	i	51	i	i	i
O=c1c(OC2OC(CO)C(O)C(O)C2O)c(-c2ccc(O)c(O)c2)oc2cc(O)cc(O)c12 (stereo not given)	i	i	i	75	i	i	i
Cc1nnc(NC(=O)c2cccc(S(=O)(=O)N3CCc4ccccc43)c2)s1	i	i	i	i	i	i	nt
CC(C)Oc1ccc(C2CNC(=O)C2)cc1 (stereo not given)	i	i	nt	54	i	i	i
Cc1ccc(N=Cc2c(O)c3ccccc3oc2=O)cc1F	i	i	i	i	i	i	nt
Cc1cc(Nc2ccccc2)nc2cc(O)ccc12	i	i	nt	74	i	i	i
N=C1S/C(=C\c2ccc(O)cc2)C(=O)N1c1ccc(F)cc1	i	i	i	78	i	i	i
CC(C)CCC(CCN1CCOCC1)c1ccc2c(c1)OCO2 (stereo not given)	i	i	i	i	i	i	nt
O=C(CN1CCOCC1)Nc1nc2ccc([N+](=O)[O-])cc2s1	i	i	i	81	i	i	i
N=C(N)N=Nc1c(O)[nH]c2ccc(Br)cc12	i	i	i	63	i	i	i
Cc1nc(COc2ccccc2Cl)sc1-c1ccnc(N)n1	i	i	i	79	i	i	i
COC(=O)c1ccc(-n2nnnc2SCc2ccccc2OC)cc1	i	i	i	i	i	i	nt
COc1ccc2cc(-c3cccnc3)ncc2c1	i	i	i	68	i	i	i
c1cncc(-c2ccc3[nH]ccc3c2)c1	i	i	i	55	i	i	i
COc1ccc(CNC(=O)COC(=O)c2ccc(S(=O)(=O)N3CCOCC3)cc2)cc1	i	i	nt	nt	i	i	nt
CC1CC2(C)Oc3ccccc3C3OCC1(CO)C(C)C32 (stereo not given)	i	i	i	i	i	i	nt
O=C(CCN1C(=O)/C(=C/c2ccccc2)SC1=S)Nc1cccnc1	i	i	i	i	i	i	nt
C/C(=N/NC(=O)c1ccc(Br)s1)c1cccnc1	i	i	i	51	i	i	i
COc1ccc(NC(=S)Nc2cccc3cnccc23)cc1	i	nt	i	56	i	i	i

Source: PubChem BioAssay (Broad Institute)
